Experimental findings from ChEMBL document CHEMBL2406932, “Heteroaromatic and aniline derivatives of piperidines as potent ligands for vesicular acetylcholine transporter” (J Med Chem, 2013) are described below.

Assay [1] concerns PC-12. The assay can be described thus: Selectivity ratio, ratio of Ki for sigma 2 receptor in rat liver homogenates to Ki for human VAChT expressed in rat PC12 cells. Format: cell-based.
The target in assay [2] is Sigma non-opioid intracellular receptor 1 (Cavia porcellus, UniProt Q60492). The assay is described as follows: Displacement of (+)- [3H]pentazocine from sigma 1 receptor expressed in guinea pig brain membrane homogenates by scintillation counting analysis. Type of assay: cell membranes.
Sequence of Sigma non-opioid intracellular receptor 1 (Q60492 whole entry): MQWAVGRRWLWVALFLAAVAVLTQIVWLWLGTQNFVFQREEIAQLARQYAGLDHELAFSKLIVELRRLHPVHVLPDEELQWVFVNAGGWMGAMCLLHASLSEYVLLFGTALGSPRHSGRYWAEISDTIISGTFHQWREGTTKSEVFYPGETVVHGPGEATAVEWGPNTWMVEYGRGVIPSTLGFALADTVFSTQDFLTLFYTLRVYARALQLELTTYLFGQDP
Assay [3] deals with PC-12. The assay is described as follows: Selectivity ratio, ratio of Ki for sigma 1 receptor in guinea pig brain homogenates to Ki for human VAChT expressed in rat PC12 cells. Format: cell-based.
Assay [4] can be described thus: Displacement of [3H]DTG from sigma 2 receptor in rat liver membrane homogenates after 120 mins by scintillation counting analysis. Type of assay: cell membranes. In a few lines: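 Rat liver membrane homogenate (~300 µg protein) with ~5 nM [3H]DTG plus 1 µM (+)-pentazocine to block sigma-1 sites, 120 min at room temperature, pH 7.4 Tris buffer. Nonspecific binding taken with 10 µM haloperidol. Filtration and scintillation counting.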
(Displacement assays read how much labelled ligand stays bound in the presence of the test substance.)

Assay [5] concerns the target T1, Vesicular acetylcholine transporter (Homo sapiens, UniProt Q16572).
T1 sequence (Q16572 whole entry): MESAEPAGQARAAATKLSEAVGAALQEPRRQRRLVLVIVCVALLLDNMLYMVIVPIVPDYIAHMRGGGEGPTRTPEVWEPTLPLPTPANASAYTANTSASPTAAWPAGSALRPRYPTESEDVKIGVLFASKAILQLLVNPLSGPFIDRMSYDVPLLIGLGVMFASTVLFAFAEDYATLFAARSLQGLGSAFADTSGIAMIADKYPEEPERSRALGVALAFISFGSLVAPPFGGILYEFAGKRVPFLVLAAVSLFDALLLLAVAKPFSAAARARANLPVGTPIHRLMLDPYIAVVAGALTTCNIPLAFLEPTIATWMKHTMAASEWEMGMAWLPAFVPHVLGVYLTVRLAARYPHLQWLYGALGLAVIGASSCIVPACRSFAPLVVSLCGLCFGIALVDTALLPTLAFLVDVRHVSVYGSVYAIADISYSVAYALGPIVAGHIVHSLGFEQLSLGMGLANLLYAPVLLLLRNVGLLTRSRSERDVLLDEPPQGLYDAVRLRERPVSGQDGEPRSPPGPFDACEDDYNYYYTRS
The assay can be described thus: Displacement of (-)-[3H]vesamicol from human VAChT expressed in rat PC12 cell membrane after 20 hrs. Type of assay: cell membranes, PC-12.

Setting [6] is: tested as the 11C-labelled form.

Broadly, the Ki is the equilibrium dissociation constant of an inhibitor or competing ligand from its target. A low value points to higher affinity. Turning to `Cn1cccc1C(=O)C1CCN([C@@H]2Cc3c(N)cccc3C[C@H]2O)CC1` (racemic), the Ratio Ki was 180 in the assay on PC-12 [1] and 200 in the assay with PC-12 [3]. Moreover, the Ki in assay [2] turned out to be 7660 nM; in assay [4], 6990 nM.
As to `Nc1cccc2c1C[C@@H](N1CCC(C(=O)c3cccnc3)CC1)[C@H](O)C2` (racemic), the Ratio Ki in the assay on PC-12 [1] was found to be 43; in the assay on PC-12 [3], 170. For the same compound, the Ki in assay [5] worked out at 118 nM; in assay [2], 20300 nM; in assay [4] it was 5080 nM.
Take `Cn1cccc1C(=O)C1CCN([C@@H]2Cc3ccccc3C[C@H]2O)CC1` (racemic): the Ratio Ki with PC-12 [1] worked out at 140; in the assay with PC-12 [3] it was 71. The Ki in assay [2] is 1300 nM; in assay [4] it was 2550 nM.
With `Cn1ccc(C(=O)C2CCN([C@@H]3Cc4ccccc4C[C@H]3O)CC2)cc1=O` (racemic), the Ratio Ki amounted to 32 in the assay with PC-12 [1] and 51 with PC-12 [3]. Besides, the values for the Ki in assay [2] and in assay [4] were 3350 nM and 2120 nM, respectively.
On to `COc1ccc(C(=O)C2CCN([C@@H]3Cc4ccccc4C[C@H]3O)CC2)cn1` (racemic), for which the Ki in assay [5] stood at 8.36 nM; in assay [2] it was 986 nM; in assay [4] it was 2570 nM.
For `O=C(c1ccc(F)nc1)C1CCN([C@@H]2Cc3ccccc3C[C@H]2O)CC1` (racemic), the Ratio Ki in the assay on PC-12 [1] amounted to 67; in the assay with PC-12 [3], 26. Also, the Ki turned out to be 682 nM in assay [2] and 1750 nM in assay [4].
For `Cc1ccc(C(=O)C2CCN([C@@H]3Cc4ccccc4C[C@H]3O)CC2)cn1` (racemic), the Ki is 2120 nM in assay [2] and 3770 nM in assay [4].
On to `O=C(c1cccnc1)C1CCN([C@@H]2Cc3ccccc3C[C@H]2O)CC1` (racemic), for which the Ratio Ki in the assay on PC-12 [1] was found to be 130; in the assay with PC-12 [3] it was 540. The figures for the Ki in assay [2] and in assay [4] were 12900 nM and 3030 nM, respectively.
In the same order, the values of `Cn1cccc1C(=O)C1CCN([C@@H]2Cc3cccc(N)c3C[C@H]2O)CC1` (racemic) are 4.9, 4, 9240 nM and 11400 nM.
Regarding `CN(C)c1ccc(C(=O)C2CCN([C@@H]3Cc4ccccc4C[C@H]3O)CC2)cc1` (racemic), the Ratio Ki with PC-12 [1] came to 4400; in the assay on PC-12 [3] it was 44. The Ki in assay [2] came to 40.9 nM; in assay [4], 4080 nM.
For the compound `O=C(c1ccccc1)C1CCN([C@@H]2Cc3ccccc3C[C@H]2O)CC1` (racemic), the figures for the Ratio Ki with PC-12 [1] and in the assay on PC-12 [3] were 74 and 51, respectively. In assay [4], this compound yielded a Ki of 320 nM.
In assay [4], `O=C(c1ccc(F)cc1)C1CCN([C@@H]2Cc3ccccc3C[C@H]2O)CC1` (relative stereo) had a Ki of 251 nM.
Regarding `O=C(c1ccc(OCCF)nc1)C1CCN([C@@H]2Cc3ccccc3C[C@H]2O)CC1` (racemic), the Ratio Ki in the assay with PC-12 [1] was 49; in the assay with PC-12 [3], 56. Besides, the inhibition constant (Ki) was 2120 nM in assay [2] and 1860 nM in assay [4].
In the case of `Cn1ccc(C(=O)C2CCN([C@@H]3Cc4ccccc4C[C@H]3O)CC2)c1` (racemic), the Ki in assay [2] came out at 3040 nM; in assay [4], 7710 nM.
`COc1cccnc1C(=O)C1CCN([C@@H]2Cc3ccccc3C[C@H]2O)CC1` (racemic): the values for the Ratio Ki in the assay with PC-12 [1] and in the assay on PC-12 [3] were 13 and 170, respectively. Further, the Ki in assay [2] turned out to be 21000 nM; in assay [4], 1560 nM.
Turning to `Cc1ccc(C(=O)C2CCN([C@@H]3Cc4c(N)cccc4C[C@H]3O)CC2)cn1` (racemic), the Ki was determined as 48 nM in assay [5] and 27500 nM in assay [4].
In the case of `CNc1ccc(C(=O)C2CCN([C@@H]3Cc4ccccc4C[C@H]3O)CC2)cc1` (racemic), the values for the Ratio Ki in the assay with PC-12 [1] and in the assay with PC-12 [3] were 2000 and 100, respectively. Also, the Ki turned out to be 305 nM in assay [2] and 6180 nM in assay [4].
`COc1ccc(C(=O)C2CCN([C@@H]3Cc4c(N)cccc4C[C@H]3O)CC2)cn1` (racemic): the Ratio Ki was found to be 220 in the assay on PC-12 [1] and 120 with PC-12 [3]. In addition, the Ki in assay [5] is 23.3 nM; in assay [2] it was 5680 nM; in assay [4], 10800 nM.
As for `O=C(c1cccs1)C1CCN([C@@H]2Cc3ccccc3C[C@H]2O)CC1` (racemic), in assay [5], the Ki is 5 nM.
Take `O=C(c1ncccc1OCCF)C1CCN([C@@H]2Cc3ccccc3C[C@H]2O)CC1` (racemic): the values for the Ratio Ki with PC-12 [1] and with PC-12 [3] were 4 and 260, respectively. For the same compound, the Ki in assay [2] is 20000 nM; in assay [4] it was 303 nM.
`Nc1ccc(C(=O)C2CCN([C@@H]3Cc4ccccc4C[C@H]3O)CC2)cc1` (racemic) registered a Ki in assay [5] (pc-12) of 1.68 nM.
Regarding `CNc1ccc(C(=O)C2CCN(C3Cc4ccccc4CC3O)CC2)cc1` (single isomer, unassigned; (+)), the Ratio Ki with PC-12 [1] worked out at 408; with PC-12 [3] it was 61.5. For the same compound, the Ki in assay [5] is 19 nM; in assay [2] it was 1170 nM; in assay [4] it was 7760 nM.
With `O=C(c1cccnc1F)C1CCN([C@@H]2Cc3ccccc3C[C@H]2O)CC1` (racemic), the Ratio Ki with PC-12 [1] was found to be 280. The figures for the Ki in assay [2] and in assay [4] were 1300 nM and 3530 nM, respectively.
Take `O=C(c1cncc(F)c1)C1CCN([C@@H]2Cc3ccccc3C[C@H]2O)CC1` (racemic): the figures for the Ratio Ki with PC-12 [1] and in the assay with PC-12 [3] were 170 and 70, respectively. In addition, the Ki in assay [2] was 709 nM; in assay [4], 1690 nM.
With `Cn1c(C(=O)C2CCN([C@@H]3Cc4ccccc4C[C@H]3O)CC2)cccc1=O` (racemic), the figures for the Ratio Ki in the assay with PC-12 [1] and in the assay with PC-12 [3] were 18 and 12, respectively. The Ki in assay [2] was determined as 2160 nM; in assay [4], 3340 nM.
In the case of `CNc1ccc(C(=O)C2CCN([C@H]3Cc4ccccc4C[C@@H]3O)CC2)cc1`, the Ratio Ki in the assay on PC-12 [1] (setting [6]) was found to be 14700; in the assay on PC-12 [3] (setting [6]) it was 1270.
